Measured values: PMC9292889 (Clinical Pharmacology in Drug Development, 2020)
“Also recorded” adds a separate entry of the source. Marks after values point to notes of the source that are not given here.

Experiments:
[1] = system: multidrug and toxin extrusion protein 2‐K; conditions: in vitro; cited from earlier work
P‐glycoprotein = conditions: in vitro; cited from earlier work
Safety and tolerability = format: in vivo, human; conditions: for Number of subjects (%) with ≥1 AE, all causalities: single and multiple doses
In short: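 Fasted healthy Chinese adults received oral test compound (2, 4, 10 mg) or placebo, single dose on day 1 then once daily on days 4–10, blinded and randomized. TEAEs were defined as onset or worsening after dosing and coded by MedDRA term. They were tabulated by treatment, relationship to drug, day of onset and severity. Single 12-lead ECGs, supine/standing blood pressure and pulse rate, and laboratory tests were also recorded.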

cytochrome P450 3A4 = conditions: oxidative metabolism mediated by cytochrome P450 3A4; cited from earlier work
[2] = Multiple-dose plasma pharmacokinetics; format: in vivo, human; conditions: for CL/F / RA (accumulation ratio): day 10, arithmetic mean (SD), N = 8; for Ratio of dose‐normalized geometric means AUCτ,ss (90%CI) / Ratio of dose‐normalized geometric means Cmax,ss (90%CI): multiple dose, day 10
In short: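 Oral test compound (2, 4, 10 mg) was given once daily on days 4–10 after an overnight fast of at least 10 h. Plasma was sampled predose on days 4–10 to judge steady state, and at 0.5–48 h after the day-10 dose. LC-MS/MS after liquid-liquid extraction from K2EDTA plasma, validated 0.200–200.00 ng/mL. Noncompartmental AUCτ,ss, Cmax,ss, tmax, t½, CL/F and accumulation ratio were derived.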

[3] = system: breast cancer resistance protein; conditions: in vitro; cited from earlier work
[4] = Single-dose plasma pharmacokinetics; format: in vivo, human; conditions: for Ratio of dose‐normalized geometric means AUC0‐∞ (90%CI) / Ratio of dose‐normalized geometric means Cmax (90%CI) / half-life: day 1; for half-life / Cmax / Tmax: human, plasma; for half-life: oral, across the 2‐ to 10‐mg dose range; for Cmax / Tmax: po; for Tmax: day 1, median (range); for CL/F: day 1, arithmetic mean (SD)
In short: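 Fasted healthy Chinese adults took a single oral dose of test compound (2, 4 or 10 mg) with 200 mL water on day 1. Plasma was sampled at 0.5–48 h by LC-MS/MS (K2EDTA plasma, liquid-liquid extraction, validated 0.200–200.00 ng/mL). Noncompartmental Cmax, tmax, AUC0‑∞ and CL/F were derived. A power model gave ratios of dose-normalized geometric means against 2 mg, with 90% CI.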

[5] = cited from earlier work
[6] = Clinical laboratory tests; format: in vivo, human; conditions: for maximum mean decrease in ANC: day 10, 8 hours after dosing; for maximum mean decrease from baseline in ANC: day 1, 8 hours after dosing
In short: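 Randomized, subject- and investigator-blinded study in healthy Chinese adults (screening ANC ≥2000 cells/μL). Oral dose of 2, 4 or 10 mg test compound or placebo, given after an overnight fast of at least 10 h with 200 mL water, meals 3 h later. Single dose on day 1, then once daily on days 4–10. Clinical laboratory tests were run throughout, and ANC/ALC change was taken from baseline.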

[7] = patients weighing <40 kg; cited from earlier work
[8] = system: organic anion transporter 3; conditions: in vitro; cited from earlier work

SMILES: CCS(=O)(=O)N1CC(CC#N)(n2cc(-c3ncnc4[nH]ccc34)cn2)C1 [Baricitinib]
- transporter substrate [1]: substrate
- transporter substrate (P‐glycoprotein): substrate
- ALT increased, drug related (number of TEAEs [number of subjects with TEAEs]) (Safety and tolerability; 2 mg (N = 8)): 0
- ANC decreased, drug related (number of TEAEs [number of subjects with TEAEs]) (Safety and tolerability; 2 mg (N = 8)): 0
- AST increased, drug related (number of TEAEs [number of subjects with TEAEs]) (Safety and tolerability; 2 mg (N = 8)): 0
- Bilirubin increased, drug related (number of TEAEs [number of subjects with TEAEs]) (Safety and tolerability; 2 mg (N = 8)): 0
- ECG abnormal, drug related (number of TEAEs [number of subjects with TEAEs]) (Safety and tolerability; 2 mg (N = 8)): 0
- Hypotension, drug related (number of TEAEs [number of subjects with TEAEs]) (Safety and tolerability; 2 mg (N = 8)): 0
- Orthostatic hypotension, drug related (number of TEAEs [number of subjects with TEAEs]) (Safety and tolerability; 2 mg (N = 8)): 0
- Overall drug related TEAEs (number of TEAEs [number of subjects with TEAEs]) (Safety and tolerability; 2 mg (N = 8)): 0 (0)
- Total number of TEAEs (all severities were “mild”), n, all causalities (Safety and tolerability; 2 mg (N = 8)): 2
- Number of subjects (%) with ≥1 AE, all causalities (Safety and tolerability; 2 mg (N = 8)): 1 (12.5)
- ALT increased, drug related (number of TEAEs [number of subjects with TEAEs]) (Safety and tolerability; 4 mg (N = 9)): 1 (1)
- ANC decreased, drug related (number of TEAEs [number of subjects with TEAEs]) (Safety and tolerability; 4 mg (N = 9)): 1 (1)
- AST increased, drug related (number of TEAEs [number of subjects with TEAEs]) (Safety and tolerability; 4 mg (N = 9)): 1 (1)
- Bilirubin increased, drug related (number of TEAEs [number of subjects with TEAEs]) (Safety and tolerability; 4 mg (N = 9)): 0
- ECG abnormal, drug related (number of TEAEs [number of subjects with TEAEs]) (Safety and tolerability; 4 mg (N = 9)): 0
- Hypotension, drug related (number of TEAEs [number of subjects with TEAEs]) (Safety and tolerability; 4 mg (N = 9)): 0
- Orthostatic hypotension, drug related (number of TEAEs [number of subjects with TEAEs]) (Safety and tolerability; 4 mg (N = 9)): 0
- Overall drug related TEAEs (number of TEAEs [number of subjects with TEAEs]) (Safety and tolerability; 4 mg (N = 9)): 3 (2)
- Total number of TEAEs (all severities were “mild”), n, all causalities (Safety and tolerability; 4 mg (N = 9)): 3
- Number of subjects (%) with ≥1 AE, all causalities (Safety and tolerability; 4 mg (N = 9)): 2 (22.2)
- ALT increased, drug related (number of TEAEs [number of subjects with TEAEs]) (Safety and tolerability; 10 mg (N = 8)): 2 (2)
- ANC decreased, drug related (number of TEAEs [number of subjects with TEAEs]) (Safety and tolerability; 10 mg (N = 8)): 0
- AST increased, drug related (number of TEAEs [number of subjects with TEAEs]) (Safety and tolerability; 10 mg (N = 8)): 1 (1)
- Bilirubin increased, drug related (number of TEAEs [number of subjects with TEAEs]) (Safety and tolerability; 10 mg (N = 8)): 1 (1)
- ECG abnormal, drug related (number of TEAEs [number of subjects with TEAEs]) (Safety and tolerability; 10 mg (N = 8)): 0
- Hypotension, drug related (number of TEAEs [number of subjects with TEAEs]) (Safety and tolerability; 10 mg (N = 8)): 0
- Orthostatic hypotension, drug related (number of TEAEs [number of subjects with TEAEs]) (Safety and tolerability; 10 mg (N = 8)): 1 (1)
- Overall drug related TEAEs (number of TEAEs [number of subjects with TEAEs]) (Safety and tolerability; 10 mg (N = 8)): 5 (4)
- Total number of TEAEs (all severities were “mild”), n, all causalities (Safety and tolerability; 10 mg (N = 8)): 6
- Number of subjects (%) with ≥1 AE, all causalities (Safety and tolerability; 10 mg (N = 8)): 4 (50.0)
- Severity of TEAEs (Safety and tolerability; all TEAEs reported during the study): mild
- Serious adverse events (SAEs) (Safety and tolerability; during the study): no SAEs reported
- 12‐lead ECG changes (Safety and tolerability; following administration of baricitinib 2 to 10 mg): no clinically significant dose‐dependent ECG changes
- Tolerability (Safety and tolerability; single and multiple oral once‐daily doses up to 10 mg): generally well tolerated
- dose identified as undergoing biotransformation (cytochrome P450 3A4): < 10%
- CL/F ([2]; 2 mg once daily): 13.9 (1.66) L/h
- RA (accumulation ratio) ([2]; 2 mg once daily): 1.11 (0.11)
- CL/F ([2]; 4 mg once daily): 15.3 (2.64) L/h
- RA (accumulation ratio) ([2]; 4 mg once daily): 1.06 (0.20)
- Ratio of dose‐normalized geometric means AUCτ,ss (90%CI) ([2]; 4 mg vs 2 mg): 1.03 (0.97‐1.09)
- Ratio of dose‐normalized geometric means Cmax,ss (90%CI) ([2]; 4 mg vs 2 mg): 0.99 (0.91‐1.08)
- CL/F ([2]; 10 mg once daily): 13.1 (1.95) L/h
- RA (accumulation ratio) ([2]; 10 mg once daily): 1.05 (0.07)
- Ratio of dose‐normalized geometric means AUCτ,ss (90%CI) ([2]; 10 mg vs 2 mg): 1.07 (0.94‐1.23)
- Ratio of dose‐normalized geometric means Cmax,ss (90%CI) ([2]; 10 mg vs 2 mg): 0.99 (0.81‐1.20)
- AUC ([2]; human, plasma, oral, 2 mg): 146 ng·h/mL
- Cmax ([2]; human, plasma, oral, 2 mg): 28.6 ng/mL
- Tmax ([2]; human, plasma, oral, 2 mg): 0.5 h
- half-life ([2]; human, plasma, oral, 2 mg): 5.68 h
- AUC ([2]; human, plasma, oral, 4 mg): 268 ng·h/mL
- Cmax ([2]; human, plasma, oral, 4 mg): 49.6 ng/mL
- half-life ([2]; human, plasma, oral, 4 mg): 7.55 h
- AUC ([2]; human, plasma, oral, 10 mg): 778 ng·h/mL
- Cmax ([2]; human, plasma, oral, 10 mg): 138 ng/mL
- half-life ([2]; human, plasma, oral, 10 mg): 7.39 h
- Attainment of steady‐state plasma concentrations ([2]; once‐daily dosing days 4 through 10, predose samples): after the second day of once‐daily dosing; also recorded: after the second once‐daily dose
- transporter substrate [3]: substrate
- Ratio of dose‐normalized geometric means AUC0‐∞ (90%CI) ([4]; 4 mg vs 2 mg, single dose): 1.05 (1.00‐1.11)
- Ratio of dose‐normalized geometric means Cmax (90%CI) ([4]; 4 mg vs 2 mg, single dose): 1.09 (0.97‐1.22)
- Ratio of dose‐normalized geometric means AUC0‐∞ (90%CI) ([4]; 10 mg vs 2 mg, single dose): 1.13 (1.01‐1.26)
- Ratio of dose‐normalized geometric means Cmax (90%CI) ([4]; 10 mg vs 2 mg, single dose): 1.22 (0.94‐1.58)
- half-life ([4]; mean t1/2, single dose): 5.9 to 7.4 h
- half-life ([4]; t1/2, individual values, single dose): 4.5 to 11.8 h
- Cmax ([4]; 2 mg): 24.6 ng/mL
- Tmax ([4]; 2 mg, single oral 2 mg, N = 8): 1 h
- Cmax ([4]; 4 mg): 51.3 ng/mL
- Tmax ([4]; 4 mg, single oral 4 mg, N = 9): 1 h
- Cmax ([4]; 10 mg): 152 ng/mL
- Tmax ([4]; 10 mg, single oral 10 mg, N = 8): 0.75 h
- CL/F ([4]; single oral 2 mg, N = 8): 14.5 (1.76) L/h
- CL/F ([4]; single oral 4 mg, N = 8): 15.0 (2.48) ^a L/h
- CL/F ([4]; single oral 10 mg, N = 8): 12.9 (1.24) L/h
- excreted in the urine in an unchanged form [5]: ~75%
- mean renal clearance [5]: ~12 L/h^2
- oral‐dose clearance [5]: 17 L/h
- mean terminal‐phase t1/2 ([5]; healthy White subjects, noncompartmental PK method): approximately 8 hours
- geometric mean terminal‐phase disposition half‐life (t1/2) ([5]; healthy White volunteers): about 8 hours
- time for ANC and ALC values to return to baseline postdose ([6]; days 1 and 10): ≤ 24 h
- maximum mean decrease in ANC ([6]; multiple dose 2 mg): 0.096 GI/L
- maximum mean decrease in ANC ([6]; multiple dose 4 mg): 0.706 GI/L
- maximum mean decrease in ANC ([6]; multiple dose 10 mg): 1.443 GI/L
- time of increase in ALC after dosing ([6]; single and multiple doses): 16 h
- time of maximum decrease in ANC after dosing ([6]; single and multiple doses): 8 h
- maximum mean decrease from baseline in ANC ([6]; single dose 2 mg): 0.616 GI/L
- maximum mean decrease from baseline in ANC ([6]; single dose 4 mg): 0.808 GI/L
- maximum mean decrease from baseline in ANC ([6]; single dose 10 mg): 1.706 GI/L
- t1/2 compared with adult populations [7]: substantially shorter
- transporter substrate [8]: substrate
